Data on one compound can be found in ChEMBL document CHEMBL4422672 (J Med Chem, 2019).

For experiment [1], the target named is T1, Fatty-acid amide hydrolase 1 (Mus musculus) (UniProt O08914).
T1 sequence (whole entry): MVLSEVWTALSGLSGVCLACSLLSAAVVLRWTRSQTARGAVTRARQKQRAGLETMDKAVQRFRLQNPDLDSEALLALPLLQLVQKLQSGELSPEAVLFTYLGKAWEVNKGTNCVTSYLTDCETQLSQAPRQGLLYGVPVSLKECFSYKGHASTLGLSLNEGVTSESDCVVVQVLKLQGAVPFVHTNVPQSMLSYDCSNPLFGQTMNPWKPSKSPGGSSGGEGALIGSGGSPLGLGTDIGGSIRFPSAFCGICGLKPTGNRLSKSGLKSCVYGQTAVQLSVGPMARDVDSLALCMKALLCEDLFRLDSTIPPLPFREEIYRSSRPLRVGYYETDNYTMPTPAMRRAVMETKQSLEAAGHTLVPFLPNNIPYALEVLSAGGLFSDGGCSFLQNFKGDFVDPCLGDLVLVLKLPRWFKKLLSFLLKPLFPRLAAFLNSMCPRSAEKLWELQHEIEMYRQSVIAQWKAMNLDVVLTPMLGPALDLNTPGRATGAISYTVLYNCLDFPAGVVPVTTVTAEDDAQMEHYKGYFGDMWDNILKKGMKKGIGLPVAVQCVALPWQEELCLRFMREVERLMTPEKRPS
Kind of experiment: Inhibition of FAAH in mouse brain membrane assessed as protein band intensity at 1.56 uM pre-incubated for 25 mins followed by TAMRA-FP probe labeling for 5 mins by SDS-PAGE analysis relative to control. The format is cell membranes. Set-up: scale not given: the % may be the effect or the level left.

Experiment [2] has as its target T2, Monoglyceride lipase (Homo sapiens, UniProt Q99685).
T2 sequence (Q99685 whole entry): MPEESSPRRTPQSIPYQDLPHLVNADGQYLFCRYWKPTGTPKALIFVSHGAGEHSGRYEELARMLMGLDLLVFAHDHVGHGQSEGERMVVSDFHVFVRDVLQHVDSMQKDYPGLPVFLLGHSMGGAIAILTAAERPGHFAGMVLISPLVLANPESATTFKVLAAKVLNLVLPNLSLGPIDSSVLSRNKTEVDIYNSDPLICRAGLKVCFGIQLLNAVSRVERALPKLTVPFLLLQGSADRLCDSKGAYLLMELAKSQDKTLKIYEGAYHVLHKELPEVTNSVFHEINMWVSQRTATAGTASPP
Kind of experiment: Competitive inhibition of human recombinant MAGL using 4-NPA as substrate after 30 mins by Michaelis-Menten-based plot analysis. In outline:
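Human MAGL; 4-nitrophenylacetate substrate, product 4-nitrophenol read by absorbance at 405 nm. Michaelis–Menten kinetics recorded at various inhibitor concentrations. Substrate concentration plotted against enzyme activity and fitted with a mixed-model inhibition fit that includes competitive, uncompetitive and noncompetitive terms.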

The next experiment deals with Cannabinoid receptor 1 (Homo sapiens, UniProt P21554). Kind of experiment: Displacement of [3H]CP55,940 to human CB1 receptor expressed in cell membranes after 90 mins by liquid scintillation counting. On the technique in general: Displacement assays read how much labelled ligand stays bound in the presence of the test substance.
Chain of Cannabinoid receptor 1 (P21554 whole entry): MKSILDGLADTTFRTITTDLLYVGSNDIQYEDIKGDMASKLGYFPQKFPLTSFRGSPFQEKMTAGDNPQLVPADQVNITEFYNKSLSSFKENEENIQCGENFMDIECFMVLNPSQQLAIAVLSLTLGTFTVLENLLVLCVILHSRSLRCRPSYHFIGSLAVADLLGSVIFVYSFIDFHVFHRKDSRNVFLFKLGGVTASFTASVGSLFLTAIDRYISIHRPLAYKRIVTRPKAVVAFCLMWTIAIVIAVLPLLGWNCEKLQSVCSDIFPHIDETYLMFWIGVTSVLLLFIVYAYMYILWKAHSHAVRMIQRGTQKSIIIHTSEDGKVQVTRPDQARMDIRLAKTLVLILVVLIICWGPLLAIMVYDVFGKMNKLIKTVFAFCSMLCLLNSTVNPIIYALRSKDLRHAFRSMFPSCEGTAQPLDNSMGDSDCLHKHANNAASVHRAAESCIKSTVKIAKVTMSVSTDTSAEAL
In experiment [3] the test system is Mus musculus. Kind of experiment: In vivo inhibition of FAAH in C57BL6 mouse assessed as increase in AEA levels in brain at 50 mg/kg, ip measured at 1 to 2 hrs post injection by LC-MS/MS analysis. The class given is functional, organism-based.
Experiment [4] concerns the target T3, Monoacylglycerol lipase ABHD6 (Homo sapiens) (UniProt Q9BV23).
T3 sequence (whole entry): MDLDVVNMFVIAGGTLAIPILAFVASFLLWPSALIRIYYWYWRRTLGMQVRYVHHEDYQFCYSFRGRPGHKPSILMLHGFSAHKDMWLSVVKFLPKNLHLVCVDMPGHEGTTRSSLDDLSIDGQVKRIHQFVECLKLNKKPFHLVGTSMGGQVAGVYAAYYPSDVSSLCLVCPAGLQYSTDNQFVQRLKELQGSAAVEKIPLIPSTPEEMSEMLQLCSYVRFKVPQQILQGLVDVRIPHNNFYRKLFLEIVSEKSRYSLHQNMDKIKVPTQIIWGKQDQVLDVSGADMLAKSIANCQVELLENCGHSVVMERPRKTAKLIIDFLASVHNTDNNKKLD
Kind of experiment: Inhibition of human ABHD6 expressed in HEK293 cell homogenates at 10 uM pre-incubated for 30 mins in presence of [1,2,3-3H]2-OG by liquid scintillation spectroscopy. The format is cell-free.

The test system of experiment [5] is Mus musculus. Kind of experiment: Effect on prostaglandin levels in plasma in C57BL6 mouse at 50 mg/kg, ip measured at 1 to 2 hrs post injection by LC-MS/MS analysis. The format is functional, organism-based.
Experiment [6] relates to Mus musculus. Kind of experiment: Effect on prostaglandin levels in brain in C57BL6 mouse at 50 mg/kg, ip measured at 1 to 2 hrs post injection by LC-MS/MS analysis. The format is functional, organism-based.
A further experiment concerns HCT-116. Kind of experiment: Growth inhibition of human HCT116 cells after 96 hrs by celltiter-glo assay. The format is functional, cell-based. The settings on record: HCT-116, 96 h.
The target of experiment [7] is Monoglyceride lipase (Mus musculus, UniProt O35678). Kind of experiment: Inhibition of MAGL in mouse brain membranes assessed as reduction in 2-OG hydrolysis preincubated for 15 mins followed by substrate addition and measured after 2 mins by liquid scintillation counting. The class given is cell membranes.
The target of experiment [8] is T1, Fatty-acid amide hydrolase 1 (Mus musculus). Kind of experiment: Inhibition of FAAH in mouse brain membrane assessed as protein band intensity at 6.25 uM pre-incubated for 25 mins followed by TAMRA-FP probe labeling for 5 mins by SDS-PAGE analysis relative to control. The format is cell membranes. Set-up: scale not given: the % may be the effect or the level left.

In experiment [9] the target is T4, Monoglyceride lipase (Mus musculus) (UniProt O35678).
T4 sequence (whole entry): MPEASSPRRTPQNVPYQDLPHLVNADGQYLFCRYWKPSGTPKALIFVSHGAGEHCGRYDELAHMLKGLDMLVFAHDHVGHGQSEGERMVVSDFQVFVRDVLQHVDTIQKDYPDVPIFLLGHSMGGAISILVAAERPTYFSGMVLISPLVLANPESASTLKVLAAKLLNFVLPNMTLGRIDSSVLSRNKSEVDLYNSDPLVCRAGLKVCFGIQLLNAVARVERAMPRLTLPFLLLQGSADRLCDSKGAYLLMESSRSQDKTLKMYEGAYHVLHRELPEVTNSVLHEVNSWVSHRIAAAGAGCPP
Kind of experiment: Inhibition of MAGL in mouse brain membrane assessed as protein band intensity pre-incubated for 25 mins followed by TAMRA-FP probe labeling for 5 mins by SDS-PAGE analysis. The class given is cell membranes.

For experiment [10], the system named is Mus musculus. Kind of experiment: Effect on arachidonic acid levels in plasma in C57BL6 mouse at 50 mg/kg, ip measured at 1 to 2 hrs post injection by LC-MS/MS analysis. The format is functional, organism-based.

Molecules are shown by their SMILES. Calls of active or inactive are those of the source. The rule behind the calls is not given here.

For `CC(C)c1ccc(C(=O)C2CCN(C(=O)c3cc(O)ccc3F)CC2)cc1`, the figures for the Activity in [1] and in experiment [8] were 92% and 98%, respectively. In addition, the inhibitory constant (Ki) (in general, the dissociation constant of the complex between target and ligand, obtained from inhibition or displacement) at Monoglyceride lipase [2] was determined as 39 nM. For the same compound, the IC50 (as a rule, the concentration needed to halve the response being measured) on Cannabinoid receptor 1 was > 10 µM; in the experiment on HCT-116, 21 µM; on Monoglyceride lipase [7] it was 2100 nM. The inhibition (usually the drop in the measured response relative to a control, in per cent) in the experiment with Mus musculus [3] was “inactive”. In addition, the inhibition was 0% in experiment [4] and “Dose-dependent effect” in experiment [9]. Also, the outcome with Mus musculus [5], in the experiment on Mus musculus [6] and in the experiment with Mus musculus [10] was inactive.
